Measured values as given in ChEMBL document CHEMBL4732065 (Eur J Med Chem, 2021).

Species on record: Homo sapiens
Assay: Selectivity index, ratio of IC50 for recombinant human CYP1A1 to IC50 for recombinant human CYP1B1

First: COc1ccc(OC)c2c1c(OC)cc1c(=O)cc(-c3ccc4[nH]cnc4c3)oc12
Second: COc1ccc(OC)c2c1c(OC)cc1c(=O)cc(-c3ccc4[nH]ncc4c3)oc12
The Ratio IC50 of the first is higher: 2.7 for the first, 0.8 for the second.

Going from `COc1ccc(OC)c2c1c(OC)cc1c(=O)cc(-c3ccc4cc[nH]c4c3)oc12` to `COc1ccc(OC)c2c1c(OC)cc1c(=O)cc(-c3c[nH]c4ccccc34)oc12`, the Ratio IC50 falls from 149 to 4.

First: COc1ccc(OC)c2c1c(OC)cc1c(=O)cc(-c3cccnc3)oc12
Second: COc1ccc(OC)c2c1c(OC)cc1c(=O)cc(-c3ccncc3)oc12
The Ratio IC50 of the first is lower: 7.6 for the first, 33.7 for the second.

Going from `COc1ccc(OC)c2c1c(OC)cc1c(=O)cc(-c3ccc(N)cn3)oc12` to `COc1ccc(OC)c2c1c(OC)cc1c(=O)cc(-c3ccncc3N)oc12`, the Ratio IC50 falls from 11.1 to 1.3.

`COc1ccc(OC)c2c1c(OC)cc1c(=O)cc(-c3cscn3)oc12` was tested, and the Ratio IC50 was 1.2.

What follows are compounds tested against T1, Cytochrome P450 1A1 (Homo sapiens, UniProt P04798) (assay: Inhibition of recombinant human CYP1A1 using 7-ethoxyresorufin as substrate after 15 mins in presence of NADP+ by EROD assay).
T1 sequence (P04798 whole entry): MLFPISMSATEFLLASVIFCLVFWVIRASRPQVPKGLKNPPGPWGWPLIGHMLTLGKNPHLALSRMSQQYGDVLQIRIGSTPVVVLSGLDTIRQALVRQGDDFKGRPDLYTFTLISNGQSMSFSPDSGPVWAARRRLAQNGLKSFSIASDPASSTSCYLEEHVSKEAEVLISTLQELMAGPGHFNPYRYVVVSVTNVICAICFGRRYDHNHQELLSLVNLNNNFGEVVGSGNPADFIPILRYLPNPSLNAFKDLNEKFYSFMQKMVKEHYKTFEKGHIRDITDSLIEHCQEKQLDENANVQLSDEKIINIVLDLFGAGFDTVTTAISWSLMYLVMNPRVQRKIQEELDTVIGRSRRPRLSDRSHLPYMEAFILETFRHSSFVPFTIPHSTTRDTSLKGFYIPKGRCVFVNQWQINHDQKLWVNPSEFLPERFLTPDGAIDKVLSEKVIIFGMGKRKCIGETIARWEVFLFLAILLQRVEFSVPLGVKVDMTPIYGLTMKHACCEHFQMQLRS
Format: ADME
Summary of the method: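 Recombinant human CYP1 Supersomes co-expressing P450 reductase; 20 fmol CYP1B1, 10 fmol CYP1A1 or 60 fmol CYP1A2 per well. Incubated at 37 °C (1B1 35 min, 1A1 15 min, 1A2 50 min). Stopped with cold methanol; fluorescence read at 544/590 nm; triplicates.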

Compared with `COc1ccc(OC)c2c1c(OC)cc1c(=O)cc(-c3ccc4[nH]cnc4c3)oc12`, `COc1ccc(OC)c2c1c(OC)cc1c(=O)cc(-c3ccc4[nH]ncc4c3)oc12` is 26-fold lower in IC50: 42.4 nM for the first, 1.6 nM for the second. The second is the more potent here.

Compared with `COc1ccc(OC)c2c1c(OC)cc1c(=O)cc(-c3ccc4cc[nH]c4c3)oc12`, `COc1ccc(OC)c2c1c(OC)cc1c(=O)cc(-c3c[nH]c4ccccc34)oc12` is 8.6-fold lower in IC50: 142 nM for the first, 16.5 nM for the second. The second is the more potent here.

First: COc1ccc(OC)c2c1c(OC)cc1c(=O)cc(-c3cccnc3)oc12
Second: COc1ccc(OC)c2c1c(OC)cc1c(=O)cc(-c3ccncc3)oc12
The IC50 of the first is 5.3-fold lower: 7.6 nM for the first, 40.4 nM for the second. The first is the more potent here.

Compared with `COc1ccc(OC)c2c1c(OC)cc1c(=O)cc(-c3ccc(N)cn3)oc12`, `COc1ccc(OC)c2c1c(OC)cc1c(=O)cc(-c3ccncc3N)oc12` is 2.1-fold lower in IC50: 66.6 nM for the first, 31.6 nM for the second. The second is the more potent here.

`COc1ccc(OC)c2c1c(OC)cc1c(=O)cc(-c3cscn3)oc12` gave an IC50 of 3.1 nM.

What follows are compounds tested against T2, Cytochrome P450 1B1 (Homo sapiens, UniProt Q16678) (assay: Inhibition of recombinant human CYP1B1 using 7-ethoxyresorufin as substrate after 35 mins in presence of NADP+ by EROD assay).
T2 sequence (Q16678 whole entry): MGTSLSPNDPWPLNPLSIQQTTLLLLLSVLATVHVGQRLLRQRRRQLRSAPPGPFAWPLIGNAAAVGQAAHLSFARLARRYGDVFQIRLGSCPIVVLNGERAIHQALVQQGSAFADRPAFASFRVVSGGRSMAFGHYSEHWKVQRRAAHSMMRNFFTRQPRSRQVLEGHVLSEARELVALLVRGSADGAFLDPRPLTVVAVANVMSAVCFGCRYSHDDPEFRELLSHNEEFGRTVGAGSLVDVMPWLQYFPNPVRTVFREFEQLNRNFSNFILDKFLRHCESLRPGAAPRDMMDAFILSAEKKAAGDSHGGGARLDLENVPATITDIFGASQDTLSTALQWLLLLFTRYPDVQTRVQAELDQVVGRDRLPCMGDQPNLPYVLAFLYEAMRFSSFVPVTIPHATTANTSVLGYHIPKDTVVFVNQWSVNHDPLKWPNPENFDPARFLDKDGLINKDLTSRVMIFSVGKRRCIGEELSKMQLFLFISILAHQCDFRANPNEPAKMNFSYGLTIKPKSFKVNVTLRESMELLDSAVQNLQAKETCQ
Summary of the method: (§1)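 Recombinant human CYP1 Supersomes co-expressing P450 reductase; 20 fmol CYP1B1, 10 fmol CYP1A1 or 60 fmol CYP1A2 per well. Incubated at 37 °C (1B1 35 min, 1A1 15 min, 1A2 50 min).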

Going from `COc1ccc(OC)c2c1c(OC)cc1c(=O)cc(-c3ccc4[nH]cnc4c3)oc12` to `COc1ccc(OC)c2c1c(OC)cc1c(=O)cc(-c3ccc4[nH]ncc4c3)oc12`, the IC50 falls from 15.6 nM to 2 nM (7.8-fold).

First: COc1ccc(OC)c2c1c(OC)cc1c(=O)cc(-c3ccc4cc[nH]c4c3)oc12
Second: COc1ccc(OC)c2c1c(OC)cc1c(=O)cc(-c3c[nH]c4ccccc34)oc12
The IC50 of the first is 4.3-fold lower: 0.95 nM for the first, 4.1 nM for the second.

`COc1ccc(OC)c2c1c(OC)cc1c(=O)cc(-c3cccnc3)oc12` and `COc1ccc(OC)c2c1c(OC)cc1c(=O)cc(-c3ccncc3)oc12` are within 1.5-fold of each other in IC50: 1 nM for the first, 1.2 nM for the second.

First: COc1ccc(OC)c2c1c(OC)cc1c(=O)cc(-c3ccc(N)cn3)oc12
Second: COc1ccc(OC)c2c1c(OC)cc1c(=O)cc(-c3ccncc3N)oc12
The IC50 of the first is 4.1-fold lower: 6 nM for the first, 24.8 nM for the second. The first is the more potent here.

With `COc1ccc(OC)c2c1c(OC)cc1c(=O)cc(-c3cscn3)oc12` the IC50 was 2.6 nM.

These compounds were tested against T3, Cytochrome P450 1A2 (Homo sapiens, UniProt P05177) (assay: Inhibition of recombinant human CYP1A2 using 7-ethoxyresorufin as substrate after 50 mins in presence of NADP+ by EROD assay).
T3 sequence (P05177 whole entry): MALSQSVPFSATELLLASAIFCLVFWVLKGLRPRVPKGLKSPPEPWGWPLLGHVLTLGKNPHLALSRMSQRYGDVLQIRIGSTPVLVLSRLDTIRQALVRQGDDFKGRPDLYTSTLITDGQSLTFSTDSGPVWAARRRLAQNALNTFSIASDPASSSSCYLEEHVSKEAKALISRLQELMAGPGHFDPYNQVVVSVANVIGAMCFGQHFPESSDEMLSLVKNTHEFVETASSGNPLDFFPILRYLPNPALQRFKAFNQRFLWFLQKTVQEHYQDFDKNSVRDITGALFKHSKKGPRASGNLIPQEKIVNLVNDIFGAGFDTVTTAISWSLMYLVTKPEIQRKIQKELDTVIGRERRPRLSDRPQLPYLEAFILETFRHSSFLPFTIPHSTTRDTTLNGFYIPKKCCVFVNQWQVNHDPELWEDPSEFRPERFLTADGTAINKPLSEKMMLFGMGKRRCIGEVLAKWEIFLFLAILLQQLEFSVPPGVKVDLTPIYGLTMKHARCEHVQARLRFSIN
Format: ADME
Summary of the method: as §1

`COc1ccc(OC)c2c1c(OC)cc1c(=O)cc(-c3ccc4[nH]cnc4c3)oc12` and `COc1ccc(OC)c2c1c(OC)cc1c(=O)cc(-c3ccc4[nH]ncc4c3)oc12` cannot be ordered by IC50: > 1000 nM for the first, > 1000 nM for the second.

`COc1ccc(OC)c2c1c(OC)cc1c(=O)cc(-c3ccc4cc[nH]c4c3)oc12` and `COc1ccc(OC)c2c1c(OC)cc1c(=O)cc(-c3c[nH]c4ccccc34)oc12` cannot be ordered by IC50: > 1000 nM for the first, > 1000 nM for the second.

Compared with `COc1ccc(OC)c2c1c(OC)cc1c(=O)cc(-c3cccnc3)oc12`, `COc1ccc(OC)c2c1c(OC)cc1c(=O)cc(-c3ccncc3)oc12` is 1.7-fold higher in IC50: 117 nM for the first, 200 nM for the second. The first is the more potent here.

`COc1ccc(OC)c2c1c(OC)cc1c(=O)cc(-c3ccc(N)cn3)oc12` and `COc1ccc(OC)c2c1c(OC)cc1c(=O)cc(-c3ccncc3N)oc12` cannot be ordered by IC50: > 1000 nM for the first, > 1000 nM for the second.

For `COc1ccc(OC)c2c1c(OC)cc1c(=O)cc(-c3cscn3)oc12`, the IC50 was 29.2 nM.

Species on record: Homo sapiens
Assay: Selectivity index, ratio of IC50 for recombinant human CYP1A2 to IC50 for recombinant human CYP1B1

`COc1ccc(OC)c2c1c(OC)cc1c(=O)cc(-c3ccc4[nH]cnc4c3)oc12` and `COc1ccc(OC)c2c1c(OC)cc1c(=O)cc(-c3ccc4[nH]ncc4c3)oc12` cannot be ordered by Ratio IC50: > 64.1 for the first, > 500 for the second.

`COc1ccc(OC)c2c1c(OC)cc1c(=O)cc(-c3ccc4cc[nH]c4c3)oc12` and `COc1ccc(OC)c2c1c(OC)cc1c(=O)cc(-c3c[nH]c4ccccc34)oc12` cannot be ordered by Ratio IC50: > 1050 for the first, > 244 for the second.

Going from `COc1ccc(OC)c2c1c(OC)cc1c(=O)cc(-c3cccnc3)oc12` to `COc1ccc(OC)c2c1c(OC)cc1c(=O)cc(-c3ccncc3)oc12`, the Ratio IC50 rises from 117 to 166.

`COc1ccc(OC)c2c1c(OC)cc1c(=O)cc(-c3ccc(N)cn3)oc12` and `COc1ccc(OC)c2c1c(OC)cc1c(=O)cc(-c3ccncc3N)oc12` cannot be ordered by Ratio IC50: > 167 for the first, > 40.3 for the second.

In the case of `COc1ccc(OC)c2c1c(OC)cc1c(=O)cc(-c3cscn3)oc12`, the Ratio IC50 is reported as 11.2.
